# Measurements reported in PubChem BioAssay AID809 (SRMLSC, 2007).
# Calls of active or inactive are those of the source.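 Rule for the calls: active = EC50 for reversing nicotinamide-shortened yeast lifespan at or below a set limit; inactive = EC50 above that limit.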
# Tested on: S. cerevisiae DeaD BB579, nicotinamide rescue growth, OD615 48 h
# Test: rescue of nicotinamide-suppressed growth of yeast BB579, dose response, yeast lifespan extension project, S. cerevisiae (AID 809)
# Summary of the method: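 Assay system: Saccharomyces cerevisiae DeaD strain BB579, log-phase cells; Medium: CSMM-D glucose restrictive medium; Dosing: compounds from 0.078 to 10 µM final, 0.5% DMSO; Times: 4 h pre-incubation, 48 h exposure at 30 °C; Technique: optical density at 615 nm (absorbance); Evaluation: culture saturation density reflecting mother-cell replicative lifespan.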
row,Structure (SMILES),EC50
1,CCOc1cc(Br)c(Br)c(C=Nc2ccc(NC(C)=O)cc2)c1O,5.03 µM
2,COc1cc(OC)cc(-c2nc3ccccc3c(=O)n2OC(=O)c2ccc(Br)cc2)c1,6.14 µM
3,CN1C(=O)NC(c2ccc(O)cc2)C(C(=O)c2cccs2)C1(O)C(F)(F)F (centres undefined),> 10 µM (inactive)
4,CC(=O)Oc1oc(-c2ccccc2)nc1C=Nc1ccccc1,5.95 µM
5,CC1(C)CC2c3cccc(C(=O)O)c3C(=O)N2c2c1ccc1ccccc21 (centres undefined),2.84 µM
6,O=C(NCc1ccc(Cl)cc1)c1ccccc1CCc1ccccc1,7.94 µM
7,COc1ccc(C(CNC(=O)c2cccc(Br)c2)N2CCCC2)cc1 (centres undefined),> 10 µM (inactive)
8,CN1CCC2(CC1)C(C#N)=C(N)NC(S)=C2C#N,> 10 µM (inactive)
9,O=C(CCN1CCCCCC1)Nc1ccc(F)cc1,> 10 µM (inactive)
10,CCCC[n+]1c(-c2ccc(Cl)cc2Cl)csc1Nc1ccccc1,> 10 µM (inactive)
11,O=C1NCC2=C1C(c1ccc(Br)cc1)Nc1ccccc1N2 (centres undefined),6.26 µM
12,CCc1nnc(N2C(=O)c3ccc(Oc4ccc([N+](=O)[O-])cc4)cc3C2=O)s1,> 10 µM (inactive)
13,N#C/C(=C\c1ccccc1)C(=O)N(c1ccccn1)C1CCCCC1,6.66 µM
14,Cc1cc(C=C2C(=O)N(C)C(=S)N(C)C2=O)c(C)n1-c1cccnc1,> 10 µM (inactive)
15,CCOC(=O)C1C(c2cccs2)NC(=O)N(C)C1(O)C(F)(F)F (centres undefined),> 10 µM (inactive)
16,COCCN(CCOC)S(=O)(=O)c1ccc(C(=O)Nc2sc3c(c2C(N)=O)CCCCC3)cc1,> 10 µM (inactive)
17,CC(C)Cn1c(=O)c(C(=O)Nc2cnccn2)c(O)c2ccccc21,9.1 µM
18,O=c1c2ccccc2nc(-c2cccc(Cl)c2)n1O,< 0.078 µM
19,CCn1c(/C=N/c2nc3ccccc3n2C)nc2ccccc21,> 10 µM (inactive)
20,CCOC(=O)CCCNC(=O)COc1ccccc1C#N,> 10 µM (inactive)
21,CC(=C1C(=O)c2ccccc2C1=O)N1CCN(c2ccccn2)CC1,7.21 µM
22,O=c1c2c3c(sc2ncn1/N=C/c1ccc([N+](=O)[O-])o1)CCCC3,> 10 µM (inactive)

row,Structure (SMILES),EC50
1,O=C(O)c1c[nH]c(=S)n1-c1ccc(F)cc1,> 10 µM (inactive)
2,O=[N+]([O-])c1c(C(Cl)Cl)nn(-c2ccccc2)c1N1CCCC1,7.47 µM
3,Cc1oc2c(c(=O)c1C)C(=O)CC(c1ccccc1)C2 (centres undefined),7.82 µM
4,CCCCn1c(=O)c(C(=O)Nc2cnccn2)c(O)c2ccccc21,3.01 µM
5,Cc1nonc1NC(=O)CSc1nc(C2CCCCC2)nc2ccccc12,> 10 µM (inactive)
6,COc1ccc(-c2cc(C(F)(F)F)nc(S(C)(=O)=O)n2)cc1,6.1 µM
7,Cc1ccccc1Oc1cc(-n2ncc(Cl)c(Cl)c2=O)ncn1,> 10 µM (inactive)
8,Cc1ccsc1C(=O)Nc1nnc(-c2ccco2)o1,9.27 µM
9,CC(C)C(OC(=O)CN1C(=O)COc2ccccc21)C(=O)NC1CCCC1 (centres undefined),> 10 µM (inactive)
10,C=C(C)CN(CC)C(=O)COc1ccc(S(=O)(=O)Nc2ccc(OC)cc2)cc1,> 10 µM (inactive)
11,Cc1ccc(/C(O)=C2\C(=O)C(=O)N(c3cc(C)on3)C2c2cccc(Cl)c2)cc1 (centres undefined),9.72 µM
12,CN1C(=O)C(Cl)(Cl)C(=O)c2ccccc21,> 10 µM (inactive)
13,Fc1cccc2sc(Nc3nnc(-c4ccccc4)o3)nc12,3.02 µM
14,Cc1ccc(NC(=O)C2C(=O)N(C)c3ccccc32)cc1 (centres undefined),> 10 µM (inactive)
15,Cc1ccc(OCC(=O)c2c(O)c3ccccc3oc2=O)cc1C,8.97 µM
16,CNC(=S)NC1CC2CCCC(C1)N2Cc1ccco1 (centres undefined),> 10 µM (inactive)
17,CCCc1[nH]nc2c1C(c1ccc(Br)s1)C(C#N)=C(N)O2 (centres undefined),6.56 µM
18,COc1ccc(NC(=O)/C(Cl)=C(/Cl)S(=O)Cc2ccc(C)cc2)cn1 (centres undefined),> 10 µM (inactive)
19,N#Cc1c(-c2ccccc2)c(-c2ccccc2)nn(CC(=O)NNC(=O)Nc2ccccc2)c1=O,> 10 µM (inactive)
20,CCOC(=O)CS(=O)(=O)c1nc(-c2ccc(F)cc2)cc(C(F)(F)F)n1,5.71 µM
21,CCCCOC(=O)n1c(=O)oc2cc(S(=O)(=O)N3CCCCC3)ccc21,> 10 µM (inactive)
22,C=CS(=O)(=O)c1ccc(Oc2ccc(S(=O)(=O)C=C)cc2)cc1,7.12 µM
